Test results from publication PMC3733550 (Biochemical pharmacology, 2011).
Read-outs that look alike come from different tables or passages of the source. Marks after values point to notes of the source that are not given here. One block for each molecule: values may come before it.

Columns and labels:
[1] = system: ABCG2-expressing MDA-MD-231/R cells; assay: Re-sensitization of MDA-MB-231/R cells to mitoxantrone; format: cell-based, human
ABCG2 [2] = biological target: T1, ABCG2 (Homo sapiens, UniProt Q9UNQ0); details: read-out: EC50 PhA; increasing PhA content in ABCG2 over-expressing MDA-MB-231/R cells; cited from earlier work
T1 sequence (Q9UNQ0 1-655): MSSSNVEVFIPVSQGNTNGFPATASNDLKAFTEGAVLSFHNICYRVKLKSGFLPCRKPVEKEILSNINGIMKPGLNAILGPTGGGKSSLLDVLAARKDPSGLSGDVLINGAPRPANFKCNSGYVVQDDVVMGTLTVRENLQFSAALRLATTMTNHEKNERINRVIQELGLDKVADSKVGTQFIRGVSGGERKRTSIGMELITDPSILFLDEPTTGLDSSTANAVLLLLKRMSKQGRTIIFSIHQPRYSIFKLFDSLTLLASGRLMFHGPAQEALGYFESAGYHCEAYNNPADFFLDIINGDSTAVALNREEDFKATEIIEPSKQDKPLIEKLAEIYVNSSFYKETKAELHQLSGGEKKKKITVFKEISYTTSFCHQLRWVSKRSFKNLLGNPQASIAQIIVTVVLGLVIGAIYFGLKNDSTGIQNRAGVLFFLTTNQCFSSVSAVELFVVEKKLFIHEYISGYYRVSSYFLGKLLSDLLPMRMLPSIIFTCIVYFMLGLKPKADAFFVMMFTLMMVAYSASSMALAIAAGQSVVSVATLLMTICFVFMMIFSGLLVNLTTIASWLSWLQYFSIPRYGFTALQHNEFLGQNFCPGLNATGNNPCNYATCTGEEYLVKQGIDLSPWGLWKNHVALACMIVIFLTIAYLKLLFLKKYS

MDA-MB-231/V cells = assay: Growth inhibition by mitoxantrone in parental MDA-MB-231/V cells; format: cell-based; details: Homo sapiens, MDA-MB-231, 72 h, read-out: IC50 value of MX in MDA-MB-231/V cells
[3] = system: ABCG2 expression in MDA-MB-231/R cells; assay: Western blot analysis of ABCG2 protein levels in MDA-MB-231/R cells; format: cell-based, human; details: 72 h; A-2 0.5 μM or 1 μM; MX 0.1 μM
ABCG2 [4] = biological target: T1, ABCG2; assay: ABCG2 ATPase assay; format: biochemical
ABCG2 [5] = biological target: T1, ABCG2; assay: Photoaffinity labeling of ABCG2 with [125I]-IAAP in MCF-7 FLV1000 membranes; format: binding; details: test compound 5 μM
MDA-MB-231/R = assay: Cell cytotoxicity by MTT assay on MDA-MB-231/R cells; format: cell-based, human; details: % of control cells (1% DMSO)
In short: (§1)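 Cells grown in RPMI 1640 with 10% FBS and 1.0 mg/ml geneticin at 37°C, 5% CO2, and used within 10 passages. 10^4 cells/well were seeded for 24 h, then exposed for 72 h to test compound (5 or 10 μM; 1% v/v DMSO final). After a PBS wash, MTT was added (3 h, 37°C), formazan dissolved in DMSO, and A590 read. Viability is % of 1% DMSO controls, mean (SD) of three independent determinations.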

MDA-MB-231/V = assay: Cell cytotoxicity by MTT assay on MDA-MB-231/V cells; format: cell-based, human; details: % of control cells (1% DMSO)
In short: as §1

SMILES: COc1ccc2c3c([nH]c2c1)[C@H](C=C(C)C)N1C(=O)[C@@H]2CCCN2C(=O)[C@@H]1C3 [FTC, fumitremorgin C]
Resistance index ([1]; MX + test compound 0.05 μM, IC50 of MX R cells + test compound / IC50 of MX V cells): 7.4
EC50 (ABCG2 [2]): 1300 nM

SMILES: O=C1c2c(O)ccc(O)c2C(=O)c2c(NCCNCCO)ccc(NCCNCCO)c21 [Mitoxantrone]
IC50 ([1]; Homo sapiens, MDA-MB-231, 72 h, read-out: IC50 of mitoxantrone): 920 nM
IC50 (MDA-MB-231/V cells): 70 nM
Effect on ABCG2 protein levels in R cells [3]: no effect

ATPase activity (fold stimulation) (ABCG2 [4]): 2.8 fold
EC50 (ABCG2 [4]): 190 nM
Effect on photolabelling of ABCG2 by [125I]-IAAP (in words) (ABCG2 [5]): minimal changes
SMILES: O=C1/C(=C/c2ccccc2)Oc2ccccc21 [UA-1]
% Viability MDA-MB-231/R 5 μM (MDA-MB-231/R; 5 μM): 68 (10) ^d %
% Viability MDA-MB-231/R 10 μM (MDA-MB-231/R; 10 μM): 60 (8) ^c %
% Viability MDA-MB-231/V 5 μM (MDA-MB-231/V; 5 μM): 98 (9) ^d %
% Viability MDA-MB-231/V 10 μM (MDA-MB-231/V; 10 μM): 103 (7) ^c %
